# Measured values as given in ChEMBL document CHEMBL4715720, “Synthetic strategy and antiviral evaluation of diamide containing heterocycles targeting dengue and yellow fever virus” (Eur J Med Chem, 2016).
# What was measured:
# [1] = (§1) Selectivity index, ratio of CC50 for African green monkey Vero-B cells infected with Dengue virus serotype 2 assessed as inhibition of cell growth to EC50 for Dengue Virus serotype 2 infected in Vero-B cells assessed as inhibition of virus-induced cytopathogenic effect incubated for 7 days by methylene blue staining based visual analysis; assay type: toxicity; conditions: read-out: Ratio CC50/EC50
# Yellow fever virus = test: Antiviral activity against Yellow fever virus infected in Vero-B cells assessed as inhibition of virus-induced cytopathogenic effect after 7 days by methylene blue staining based visual analysis; assay type: functional, organism-based; conditions: 168 h
# Procedure, shortened: (§2)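 Yellow fever virus was tested in Vero-B cells of the ATCC CCL-81 line. EC50 is the concentration giving 50% inhibition of virus-induced CPE. CC50 is the concentration giving 50% inhibition of cell growth. The original μg/mL data were converted to μM.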
# [2] = as §1, with “Yellow fever” for “Dengue”, “virus” for “virus serotype 2”, “Yellow fever virus” for “Dengue Virus serotype 2”; assay type: toxicity; conditions: read-out: Ratio CC50/EC50
# dengue virus type 2 = test: Antiviral activity against Dengue virus serotype 2 infected in Vero-B cells assessed as inhibition of virus-induced cytopathogenic effect after 7 days by methylene blue staining based visual analysis; assay type: functional, organism-based; conditions: 168 h
# Procedure, shortened: (§3)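 Dengue virus serotype 2 was tested in green monkey kidney Vero-B cells from the ECACC line. EC50 is the concentration that inhibits virus-induced CPE by 50%. CC50 is the concentration that inhibits cell growth by 50%. Values were first obtained in μg/mL and then recalculated to μM.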
# [3] = Cytotoxicity against African green monkey Vero-B cells infected with Dengue virus serotype 2 assessed as inhibition of cell growth after 7 days by methylene blue staining based visual analysis; conditions: chlorocebus aethiops, time 7 day; procedure, shortened: as §3
# [4] = Cytotoxicity against African green monkey Vero-B cells infected with Yellow fever virus assessed as inhibition of cell growth after 7 days by methylene blue staining based visual analysis; conditions: chlorocebus aethiops, time 7 day; procedure, shortened: as §2
SMILES,selectivity ratio at 168 h [1],selectivity ratio at 168 h [2],other results
Cc1ccc(NC(=O)c2ccccc2C(=O)Nc2ccc(C)cc2-c2ccsc2)cc1,41,,
O=C(NCc1ccccc1-c1ccsc1)c1ccccc1C(=O)Nc1ccc(F)cc1,17,53,EC50 (Yellow fever virus): 1.4 µM; EC50 (dengue virus type 2): 3 µM; CC50 at 168 h [3]: 50 µM; CC50 at 168 h [4]: 75 µM
Cc1ccc(NC(=O)c2nccnc2C(=O)Nc2ccc(C)cc2-c2cccs2)cc1,> 235,,
Cc1ccc(NC(=O)c2nccnc2C(=O)Nc2ccc(F)cc2)c(-c2cccs2)c1,,5,
Cc1ccc(NC(=O)c2ccccc2C(=O)Nc2ccc(F)cc2)c(-c2cc(C)n[nH]2)c1,> 235,,
Cc1ccc(NC(=O)c2nccnc2C(=O)Nc2ccc(C)cc2-c2cc(C)n[nH]2)cc1,> 235,,
Cc1ccc(NC(=O)c2nccnc2C(=O)Nc2ccc(C)cc2-c2ccsc2)cc1,> 29,,
Cc1ccc(NC(=O)c2nccnc2C(=O)Nc2ccccc2-c2cc(C)n[nH]2)cc1,,> 34,
